Numbered stars: 1 amine (or outer) side, 2 acyl side, 3 side chain; on linkers, the order of the positions; unused ones are H or OH. Bridge positions count the residues as written; N and C are the ends. Square brackets hold non-standard residues; d marks the D form. Peptide text beside a SMILES is read from it. X1 = O=C(CC1(S[*:2])CCCCC1)[*:1]

The species named for assay [1] is Rattus norvegicus. Nature of the assay: Compound was evaluated for the competitive antagonism to Arginine vasopressin (AVP) in rat antidiuretic assay. It counts as functional, organism-based. To be noted: Urine, read-out: pA2 (converted). An outline of the steps:
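Water-loaded rats under ethanol anesthesia; antidiuretic response to AVP standard. In vivo pA2 estimated by dividing the effective dose (molar level of antagonist halving the agonist response) by an estimated distribution volume of 67 mL/kg.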

The species named for assay [2] is Rattus norvegicus. Nature of the assay: Competitive antagonist activity on oxytocin contractile action in isolated rat uterus. In kind it is functional. The note with it: read-out: pA2 (converted). An outline of the steps:
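Uteri isolated from rats in natural estrus, bathed in Van Dyke-Hastings solution with 0.5 mM Mg2+. Isometric contractions to OT doses recorded by force-displacement transducer; response quantified as integrated area under peaks. Synthetic OT (450 units/mg) standard. pA2 by Schild method from at least four separate assays; mixed agonist/antagonist potencies approximated.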

`CC[C@H](C)[C@@H]1NC(=O)[C@@H](Cc2c[nH]c3ccccc23)NC(=O)CC2(CCCCC2)SSC[C@@H](C(=O)N2CCC[C@H]2C(=O)N[C@@H](CCCN=C(N)N)C(=O)N[C@@H](Cc2c[nH]c3ccccc23)C(N)=O)NC(=O)[C@H](CC(N)=O)NC(=O)[C@H](CCC(N)=O)NC1=O`: the Kb in the assay filed under Rattus norvegicus [1] is greater than 1 µM; in the assay filed under Rattus norvegicus [2], 0.00933 µM.
Taken in the same sequence, the figures for `CC[C@H](C)[C@@H]1NC(=O)[C@@H](Cc2c[nH]c3ccccc23)NC(=O)CC2(CCCCC2)SSC[C@@H](C(=O)N2CCC[C@H]2C(=O)N[C@@H](Cc2c[nH]c3ccccc23)C(=O)NCC(N)=O)NC(=O)[C@H](CC(N)=O)NC(=O)[C@H](CCC(N)=O)NC1=O` were greater than 1 µM and 0.00603 µM.
As for `CC[C@H](C)[C@H](NC(=O)[C@@H](Cc1c[nH]c2ccccc12)NC(=O)CC12CC3CC(CC(C3)C1)C2)C(=O)N[C@@H](CCC(N)=O)C(=O)N[C@@H](CC(N)=O)C(=O)N[C@H](C(=O)N1CCC[C@H]1C(=O)N[C@@H](CCCN=C(N)N)C(=O)NCC(N)=O)C(C)C`, in the assay filed under Rattus norvegicus [2], the Kb is 4.27 µM.
Take `CC[C@H](C)[C@@H]1NC(=O)[C@@H](Cc2c[nH]c3ccccc23)NC(=O)CC2(CCCCC2)SSC[C@@H](C(=O)N2CCC[C@H]2C(=O)N[C@@H](CCCN=C(N)N)C(=O)N[C@@H](Cc2cn(C=O)c3ccccc23)C(N)=O)NC(=O)[C@H](CC(N)=O)NC(=O)[C@H](CCC(N)=O)NC1=O`: the Kb in the assay filed under Rattus norvegicus [2] is 0.0214 µM.
Still for that read-out and setting: next, `CC[C@H](C)[C@H](NC(=O)[C@@H](Cc1c[nH]c2ccccc12)NC(=O)CC12CC3CC(CC(C3)C1)C2)C(=O)N[C@@H](CCC(N)=O)C(=O)N[C@@H](CC(N)=O)C(=O)N[C@@H](Cc1c[nH]c2ccccc12)C(=O)N1CCC[C@H]1C(=O)N[C@@H](CCCN=C(N)N)C(=O)NCC(N)=O`: 0.302 µM; `CC[C@H](C)[C@@H]1NC(=O)[C@@H](Cc2c[nH]c3ccccc23)NC(=O)CC2(CCCCC2)SSC[C@@H](C(=O)N2c3ccccc3C[C@H]2C(=O)N[C@@H](CCCN=C(N)N)C(=O)NCC(N)=O)NC(=O)[C@H](CC(N)=O)NC(=O)[C@H](CCC(N)=O)NC1=O`: 0.012 µM.
As to `CC[C@H](C)[C@@H]1NC(=O)[C@@H](Cc2c[nH]c3ccccc23)NC(=O)CC2(CCCCC2)SSC[C@@H](C(=O)N[C@@H](Cc2c[nH]c3ccccc23)C(=O)N[C@@H](CCCN=C(N)N)C(=O)NCC(N)=O)NC(=O)[C@H](CC(N)=O)NC(=O)[C@H](CCC(N)=O)NC1=O`, the Kb in the assay filed under Rattus norvegicus [1] was greater than 1.58 µM; in the assay listed under Rattus norvegicus [2] it was 0.00871 µM.
With `CC[C@H](C)[C@H](NC(=O)[C@@H](Cc1c[nH]c2ccccc12)NC(=O)[C@H](Cc1c[nH]c2ccccc12)NC(C)=O)C(=O)N[C@@H](CCC(N)=O)C(=O)N[C@@H](CC(N)=O)C(=O)N[C@H](C(=O)N1CCC[C@H]1C(=O)N[C@@H](CCCN=C(N)N)C(=O)NCC(N)=O)C(C)C`, the Kb in the assay listed under Rattus norvegicus [2] is 3.72 µM.
For the compound `CC[C@H](C)[C@@H]1NC(=O)[C@H](Cc2c[nH]c3ccccc23)NC(=O)CC2(CCCCC2)SSC[C@@H](C(=O)N2CCC[C@H]2C(=O)N[C@@H](CCCN=C(N)N)C(=O)NCC(N)=O)NC(=O)[C@H](CC(N)=O)NC(=O)[C@H](CCC(N)=O)NC1=O` (WIQNCPRG-NH2; linker N-5 via X1), the Kb in the assay filed under Rattus norvegicus [2] was 0.316 µM.
As for `CC[C@H](C)[C@@H]1NC(=O)[C@@H](Cc2c[nH]c3ccccc23)NC(=O)CC2(CCCCC2)SSC[C@@H](C(=O)N2CCC[C@H]2C(=O)N[C@@H](CCCN=C(N)N)C(=O)NCC(N)=O)NC(=O)[C@H](CC(N)=O)NC(=O)[C@H](CCC(N)=O)NC1=O` ([dW]IQNCPRG-NH2; linker N-5 via X1), the Kb in the assay listed under Rattus norvegicus [1] is greater than 1.26 µM.
